{"source": "ChEMBL document CHEMBL1629583", "about": "“Establishment of in vitro susceptibility testing methodologies and comparative activities of piperacillin in combination with the penem {beta}-lactamase inhibitor BLI-489” (2009)", "format_in_all_cases": "functional", "key": {"[1]": {"tested_on": "Stenotrophomonas maltophilia", "experiment": "Antimicrobial activity against Stenotrophomonas maltophilia clinical isolate after 18 to 22 hrs by broth microdilution method in presence of beta-lactamase inhibitor BLI-489", "procedure,_shortened": "(§1)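 CLSI broth microdilution in Mueller-Hinton II broth. Serial dilutions of piperacillin were tested with BLI-489 held at a constant 4 μg/ml. Inoculum was 10^5 CFU/ml. Plates were incubated 18 to 22 h at 35°C in ambient air. MIC was the lowest concentration giving complete growth inhibition by unaided eye.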"}, "[2]": {"tested_on": "Haemophilus parainfluenzae", "experiment": "Antimicrobial activity against Haemophilus parainfluenzae clinical isolate after 18 to 22 hrs by broth microdilution method in presence of beta-lactamase inhibitor BLI-489", "procedure,_shortened": "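Haemophilus isolates were tested in Haemophilus test medium by CLSI broth microdilution. Serial piperacillin dilutions carried BLI-489 fixed at 4 μg/ml. Inoculum was 10^5 CFU/ml, incubated 18 to 22 h at 35°C in ambient air. MIC was the lowest concentration completely inhibiting growth by eye.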"}, "[3]": {"tested_on": "Staphylococcus epidermidis", "experiment": "Antimicrobial activity against methicillin-resistant Staphylococcus epidermidis clinical isolate after 18 to 22 hrs by broth microdilution method in presence of beta-lactamase inhibitor BLI-489", "procedure,_shortened": "(§2)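 CLSI broth microdilution in Mueller-Hinton II broth. Antibiotic in serial dilution with the β-lactamase inhibitor held at a constant 4 μg/ml. Inoculum 10^5 CFU/ml. Incubated 18 to 22 h at 35°C in ambient air.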"}, "[4]": {"tested_on": "Enterococcus faecium", "experiment": "Antimicrobial activity against Enterococcus faecium clinical isolate after 18 to 22 hrs by broth microdilution method in presence of beta-lactamase inhibitor Tazobactam", "procedure,_shortened": "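Piperacillin-tazobactam was tested by CLSI broth microdilution in Mueller-Hinton II broth against clinical isolates. Inoculum was 10^5 CFU/ml, with 18 to 22 h incubation at 35°C in ambient air. MIC was read as the lowest concentration completely inhibiting visible growth.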"}, "[5]": {"tested_on": "Streptococcus pneumoniae", "experiment": "Antimicrobial activity against penicillin-resistant Streptococcus pneumoniae clinical isolate after 18 to 22 hrs by broth microdilution method in presence of beta-lactamase inhibitor BLI-489", "procedure,_shortened": "as §2, with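 “broth with 5% lysed horse blood.” for “broth.”, “air. MIC is the lowest concentration with no growth visible to the eye.” for “air.”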"}, "[6]": {"tested_on": "Streptococcus agalactiae", "experiment": "Antimicrobial activity against Streptococcus agalactiae clinical isolate after 18 to 22 hrs by broth microdilution method in presence of beta-lactamase inhibitor BLI-489", "procedure,_shortened": "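Streptococci were tested by CLSI broth microdilution in Mueller-Hinton II broth plus 5% lysed horse blood. Piperacillin dilutions contained a constant 4 μg/ml BLI-489. Inoculum was 10^5 CFU/ml, incubated 18 to 22 h at 35°C in air. MIC was the lowest concentration with no visible growth.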"}, "[7]": {"tested_on": "Bacteroides fragilis", "experiment": "Antimicrobial activity against Bacteroides fragilis clinical isolate after 18 to 22 hrs by broth microdilution method"}, "[8]": {"tested_on": "Bacteroides uniformis", "experiment": "Antimicrobial activity against Bacteroides uniformis clinical isolate after 18 to 22 hrs by broth microdilution method in presence of beta-lactamase inhibitor Tazobactam"}, "[9]": {"tested_on": "Enterococcus durans", "experiment": "Antimicrobial activity against Enterococcus durans clinical isolate after 18 to 22 hrs by broth microdilution method in presence of beta-lactamase inhibitor BLI-489", "procedure,_shortened": "(§3)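 CLSI broth microdilution in Mueller-Hinton II broth. Piperacillin serial dilutions were combined with BLI-489 held constant at 4 μg/ml. Inoculum was 10^5 CFU/ml. Plates were incubated 18 to 22 h at 35°C in ambient air. MIC was the lowest concentration completely inhibiting growth seen by the unaided eye. Piperacillin-tazobactam interpretive criteria were applied.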"}, "[10]": {"tested_on": "Escherichia coli", "experiment": "Antimicrobial activity against class A extended spectrum beta-lactamase- and class D OXA- producing Escherichia coli clinical isolate after 18 to 22 hrs by broth microdilution method in presence of beta-lactamase inhibitor BLI-489", "procedure,_shortened": "as §1"}, "[11]": {"tested_on": "Escherichia coli", "experiment": "Antimicrobial activity against class A extended spectrum beta-lactamase- producing Escherichia coli clinical isolate after 18 to 22 hrs by broth microdilution method in presence of beta-lactamase inhibitor Tazobactam", "procedure,_shortened": "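CLSI broth microdilution of piperacillin-tazobactam in Mueller-Hinton II broth with serial dilutions. Inoculum was 10^5 CFU/ml. Incubation was 18 to 22 h at 35°C in ambient air. MIC was read as the lowest concentration giving complete inhibition of growth visible to the unaided eye.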"}, "[12]": {"tested_on": "Citrobacter freundii", "experiment": "Antimicrobial activity against AmpC beta-lactamase-producing Citrobacter freundii clinical isolate after 18 to 22 hrs by broth microdilution method in presence of beta-lactamase inhibitor Tazobactam", "procedure,_shortened": "(§4)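 Piperacillin-tazobactam was tested on recent clinical isolates by CLSI broth microdilution in Mueller-Hinton II broth, with tazobactam at constant 4 μg/ml. Wells held 10^5 CFU/ml and were incubated 18 to 22 h at 35°C in ambient air. MIC was the lowest concentration with no growth visible to the unaided eye.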"}, "[13]": {"tested_on": "Klebsiella aerogenes", "experiment": "Antimicrobial activity against AmpC beta-lactamase-producing Enterobacter aerogenes clinical isolate after 18 to 22 hrs by broth microdilution method in presence of beta-lactamase inhibitor Tazobactam", "procedure,_shortened": "as §4"}, "[14]": {"tested_on": "Enterobacter cloacae", "experiment": "Antimicrobial activity against AmpC beta-lactamase-producing Enterobacter cloacae clinical isolate after 18 to 22 hrs by broth microdilution method in presence of beta-lactamase inhibitor Tazobactam", "procedure,_shortened": "as §4"}, "[15]": {"tested_on": "Klebsiella aerogenes", "experiment": "Antimicrobial activity against Enterobacter aerogenes clinical isolate after 18 to 22 hrs by broth microdilution method in presence of beta-lactamase inhibitor Tazobactam", "procedure,_shortened": "as §4"}, "[16]": {"tested_on": "Klebsiella aerogenes", "experiment": "Antimicrobial activity against AmpC beta-lactamase-producing Enterobacter aerogenes clinical isolate after 18 to 22 hrs by broth microdilution method in presence of beta-lactamase inhibitor BLI-489", "procedure,_shortened": "as §3"}, "[17]": {"tested_on": "Citrobacter koseri", "experiment": "Antimicrobial activity against Citrobacter koseri clinical isolate after 18 to 22 hrs by broth microdilution method in presence of beta-lactamase inhibitor BLI-489", "procedure,_shortened": "as §3"}, "[18]": {"tested_on": "Klebsiella pneumoniae", "experiment": "Antimicrobial activity against class A extended spectrum beta-lactamase- and class D OXA- producing Klebsiella pneumoniae clinical isolate after 18 to 22 hrs by broth microdilution method in presence of beta-lactamase inhibitor BLI-489", "procedure,_shortened": "as §1"}, "[19]": {"tested_on": "Acinetobacter baumannii", "experiment": "Antimicrobial activity against Acinetobacter baumannii clinical isolate after 18 to 22 hrs by broth microdilution method in presence of beta-lactamase inhibitor BLI-489", "procedure,_shortened": "as §3"}, "[20]": {"tested_on": "Acinetobacter lwoffii", "experiment": "Antimicrobial activity against Acinetobacter lwoffii clinical isolate after 18 to 22 hrs by broth microdilution method in presence of beta-lactamase inhibitor BLI-489", "procedure,_shortened": "as §3"}}, "data": [{"compound": "CCN1CCN(C(=O)N[C@@H](C(=O)N[C@@H]2C(=O)N3[C@@H]2SC(C)(C)[C@@H]3C(=O)O)c2ccccc2)C(=O)C1=O", "note": "[PIPERACILLIN]", "values": [{"measurement": "MIC50", "setting": "[1]", "value": "> 128", "unit": "µg/mL"}, {"measurement": "MIC90", "setting": "[1]", "value": "> 128", "unit": "µg/mL"}, {"measurement": "MIC", "setting": "[2]", "value": "≤ 0.004", "unit": "µg/mL"}, {"measurement": "MIC50", "setting": "[2]", "value": "≤ 0.004", "unit": "µg/mL"}, {"measurement": "MIC90", "setting": "[2]", "value": "≤ 0.004", "unit": "µg/mL"}, {"measurement": "MIC50", "setting": "[3]", "value": 0.5, "unit": "µg/mL"}, {"measurement": "MIC90", "setting": "[3]", "value": 8, "unit": "µg/mL"}, {"measurement": "MIC50", "setting": "[4]", "value": 32, "unit": "µg/mL"}, {"measurement": "MIC90", "setting": "[4]", "value": "> 128", "unit": "µg/mL"}, {"measurement": "MIC50", "setting": "[5]", "value": 2, "unit": "µg/mL"}, {"measurement": "MIC90", "setting": "[5]", "value": 4, "unit": "µg/mL"}, {"measurement": "MIC50", "setting": "[6]", "value": "≤ 0.004", "unit": "µg/mL"}, {"measurement": "MIC90", "setting": "[6]", "value": 0.03, "unit": "µg/mL"}, {"measurement": "MIC50", "setting": "[7]", "value": 8, "unit": "µg/mL"}, {"measurement": "MIC90", "setting": "[7]", "value": "> 128", "unit": "µg/mL"}, {"measurement": "MIC50", "setting": "[8]", "value": 0.5, "unit": "µg/mL"}, {"measurement": "MIC90", "setting": "[8]", "value": 4, "unit": "µg/mL"}, {"measurement": "MIC50", "setting": "[9]", "value": 2, "unit": "µg/mL"}, {"measurement": "MIC90", "setting": "[9]", "value": 8, "unit": "µg/mL"}, {"measurement": "MIC", "setting": "[10]", "value": 2, "unit": "µg/mL"}, {"measurement": "MIC50", "setting": "[10]", "value": 2, "unit": "µg/mL"}, {"measurement": "MIC90", "setting": "[10]", "value": 16, "unit": "µg/mL"}, {"measurement": "MIC50", "setting": "[11]", "value": 16, "unit": "µg/mL"}, {"measurement": "MIC90", "setting": "[11]", "value": 32, "unit": "µg/mL"}, {"measurement": "MIC50", "setting": "[12]", "value": 8, "unit": "µg/mL"}, {"measurement": "MIC90", "setting": "[12]", "value": "> 128", "unit": "µg/mL"}, {"measurement": "MIC", "setting": "[13]", "value": "> 8", "unit": "µg/mL"}, {"measurement": "MIC50", "setting": "[13]", "value": 4, "unit": "µg/mL"}, {"measurement": "MIC90", "setting": "[13]", "value": 16, "unit": "µg/mL"}, {"measurement": "MIC50", "setting": "[14]", "value": 8, "unit": "µg/mL"}, {"measurement": "MIC90", "setting": "[14]", "value": 32, "unit": "µg/mL"}, {"measurement": "MIC50", "setting": "[15]", "value": 64, "unit": "µg/mL"}, {"measurement": "MIC90", "setting": "[15]", "value": 128, "unit": "µg/mL"}, {"measurement": "MIC50", "setting": "[16]", "value": 2, "unit": "µg/mL"}, {"measurement": "MIC90", "setting": "[16]", "value": 8, "unit": "µg/mL"}, {"measurement": "MIC50", "setting": "[17]", "value": 2, "unit": "µg/mL"}, {"measurement": "MIC90", "setting": "[17]", "value": 8, "unit": "µg/mL"}, {"measurement": "MIC50", "setting": "[18]", "value": 8, "unit": "µg/mL"}, {"measurement": "MIC90", "setting": "[18]", "value": 64, "unit": "µg/mL"}, {"measurement": "MIC50", "setting": "[19]", "value": "> 128", "unit": "µg/mL"}, {"measurement": "MIC90", "setting": "[19]", "value": "> 128", "unit": "µg/mL"}, {"measurement": "MIC50", "setting": "[20]", "value": 4, "unit": "µg/mL"}, {"measurement": "MIC90", "setting": "[20]", "value": 16, "unit": "µg/mL"}]}]}
